Screens deposited in PubChem BioAssay by several laboratories.
aDG glyco up = activators of alpha-DG glycosylation, primary screen, uHTS, Pro5-aDG cells, AlphaScreen. alpha-DG glycosylation AlphaScreen (IIH6); 0% Pro5, 100% B10-LARGE cell signal. activation, % at 10 µM. hit rate 0.22% among 360,000;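 active = activation of at least 8% versus controls, or a plate z-score of at least 8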;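 also: Pro5 are CHO cells carrying HIG-tagged alpha-DG that lacks glycosylation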
ADAM17 inh = ADAM17 inhibitors, primary screen, biochemical, QFRET. Disintegrin and metalloproteinase domain-containing protein 17 (Homo sapiens), P78536. recombinant ADAM17, EDANS/DABCYL FRET peptide cleavage. inhibition, % at 6.95 µM. hit rate 0.83% among 370,000. AID 720648, 2013;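 active = inhibition above the mean of compounds lying between control limits plus 3 SD, set per campaign, cut at about 8.5% in these data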;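 also: 0% = DMSO-only wells as the low control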
Lipid droplet = inhibitors of hepatocyte lipid droplet formation, primary screen, imaging, high-throughput imaging, BODIPY stain; AML12 mouse hepatocytes, oleate lipid droplets; inhibition, % at 6.5 µM; hit rate 0.4% among 240,000;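 active = lipid droplet intensity inhibited by at least 50%, with more than 500 cells counted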
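Test system: AML12 hepatocytes (mouse); reagent: oleate loading, 100 µM; dosing: one dose, 6.5 µM compound; incubation: overnight exposure; signal: fluorescence imaging, 20x objective, two fields per well; read-out basis: % inhibition of corrected integrated BODIPY droplet signal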
ADAM10 inh = human ADAM10 inhibitors, primary screen, biochemical, QFRET, HTS. AID 720582, 2013. Disintegrin and metalloproteinase domain-containing protein 10 (Homo sapiens), O14672. inhibition, % at 7 µM. hit rate 0.62% among 370,000. recombinant ADAM10, EDANS/DABCYL FRET peptide cleavage, 3 h;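 active = inhibition above a per-campaign cutoff equal to the mean of compounds falling between control-based bounds plus 3 SD, cut at about 20% in these data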;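 also: 0% = DMSO wells while the 100% control is not disclosed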
Target sequence (O14672 214-748 limits assumed): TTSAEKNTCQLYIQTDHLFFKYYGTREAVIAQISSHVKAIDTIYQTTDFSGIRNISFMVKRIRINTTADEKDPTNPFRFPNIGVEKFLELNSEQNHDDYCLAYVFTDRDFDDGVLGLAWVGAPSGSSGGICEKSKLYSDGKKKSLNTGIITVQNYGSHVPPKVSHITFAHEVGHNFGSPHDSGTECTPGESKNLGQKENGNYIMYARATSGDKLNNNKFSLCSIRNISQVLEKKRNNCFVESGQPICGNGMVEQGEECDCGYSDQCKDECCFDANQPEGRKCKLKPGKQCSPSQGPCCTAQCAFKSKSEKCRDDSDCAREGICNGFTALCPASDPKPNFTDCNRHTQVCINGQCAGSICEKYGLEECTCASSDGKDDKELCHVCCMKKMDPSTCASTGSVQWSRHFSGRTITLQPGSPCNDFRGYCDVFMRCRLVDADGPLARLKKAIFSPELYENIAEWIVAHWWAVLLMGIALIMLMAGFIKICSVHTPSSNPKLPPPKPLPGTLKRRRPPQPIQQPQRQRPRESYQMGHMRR
MPTP inh = mitochondrial permeability transition pore inhibitors, primary screen, biochemical, isolated mouse mitochondria, absorbance; Ca2+ swelling absorbance, 30 min; inhibition, % at 10 µM; hit rate 1.4% among 360,000;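 active = inhibition of 50% or more, scaled per plate between neutral and stimulator controls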;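 also: 0% = DMSO wells given calcium and 100% = 1 mM EGTA wells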
V-ATPase pH = regulators of yeast V-ATPase proton pumping, primary screen, pHLuorin cytosolic pH fluorescence; S. cerevisiae; response, % at 10 µM; hit rate 0.37% among 350,000; AID 504577, 2011; in the data active = response mostly above about 7.3%, no sharp cut-off; inactive = mostly below about 5.4%; also: actives read high
ADAM10 confirm = human ADAM10 inhibitors, confirmation, biochemical, QFRET, triplicate | AID 743208, 2013 | inhibition, % at 6.95 µM | ADAM10 QFRET peptide cleavage, EDANS fluorescence | hit rate 1% among 2,100 | shares compounds with ADAM10 inh;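 active = inhibition above about 20% chosen separately for each screening run, limit read from the data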;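 also: 0% = DMSO wells and 100% = marimastat wells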
ADAM17 ctr = ADAM17 inhibitors, counter-screen for ADAM10 exosite inhibitor project, biochemical, QFRET, high throughput; ADAM17 QFRET peptide cleavage, EDANS fluorescence; inhibition, % at 6.95 µM; shares compounds with ADAM10 inh; hit rate 0.5% among 2,100;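 active = mean triplicate inhibition above the solvent-only control wells' mean plus 3 SD, cut at about 12% in these data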;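 also: 0% = DMSO wells and 100% = marimastat wells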
An asterisk follows results filed as active; / = no result shown. Most compounds without a hit are left out; they make up all but 3.1% or so of the library.

SMILES	aDG glyco up	ADAM17 inh	Lipid droplet	ADAM10 inh	MPTP inh	V-ATPase pH	ADAM10 confirm	ADAM17 ctr
O=C(Nc1ccn(Cc2ccccc2F)n1)c1ccc(COc2ccc(Br)cc2)cc1	4	3	/	20*	5	-1	5	1
Cc1cccc([C@@H]2[C@@H]3C(=O)N(Cc4ccccc4)C(=O)[C@@H]3[C@]3(Cc4ccccc4)C(=O)N(c4ccccc4)C(=O)N23)c1	0	4	/	22*	1	-1	2	2
CC(Oc1ccccc1Cl)C(=O)Nc1ccc(S(=O)(=O)Nc2nccs2)cc1 (stereo unspecified)	0	-36	/	51*	1	3	0	0
Cc1ccc(N2CCN(CC(O)COc3cccc4ccccc34)CC2)cc1 (stereo unspecified)	0	4	-18	20*	3	1	5	0
Nc1cc(OC(=O)c2ccco2)nn1S(=O)(=O)c1ccc(F)cc1	0	1	/	60*	0	0	0	0
COc1ccc(OC(F)(F)F)cc1CC1(C)C(=O)Nc2ccc(-c3ccsc3)cc21 (stereo unspecified)	0	9	/	26*	-1	/	11	3
O=C(N/N=C\c1ccc(Cl)cc1Cl)c1sccc1-n1cccc1	0	2	/	20*	-3	6	7	2
C#CCNC(=O)C[C@@H]1C(=O)N(CCc2ccc(Cl)cc2)/C2=C/CCCCC[C@@]21C(=O)OCC	/	1	/	6	/	/	/	/
COc1ccc(N2CCN(C(=O)c3ccc(C(C)(C)C)cc3)CC2)cc1	0	-5	6	88*	-1	6	1	0
COc1ccc2c(c1)c(CC(=O)Nc1nnc(C3CC3)s1)c(C)n2C(=O)c1ccc(Cl)cc1	0	0	3	0	3	-1	/	/
CCOC(=O)c1ccc(N/C(=N\S(=O)(=O)c2ccccc2C)c2ccccc2)cc1	0	4	/	21*	-9	-3	2	1
O=C(c1cccs1)n1ccc2ccc(-c3ccc4ccn(Cc5ccccc5)c4c3)cc21	/	-11	/	-30	/	/	/	/
O=C(Nc1cccc(Cl)c1)OCCOC(=O)Nc1cccc(Cl)c1	1	8	/	21*	10	3	4	2
COc1cc(CNc2ncnc3c2ncn3[C@H]2CN(Cc3cccc(C(F)(F)F)c3)C[C@@H](COC(C)=O)O2)cc(OC)c1OC	0	6	/	10	2	/	/	/
COc1ccc(N(C)S(=O)(=O)c2cccc(C(=O)Nc3cc(OC)ccc3OC)c2)cc1	-1	7	-66	21*	0	3	7	2
O=S(=O)(Nc1cccc(-c2ccc(N3CCCCCC3)nn2)c1)c1ccc(C(F)(F)F)cc1	0	7	-2	24*	0	7	6	3
Cc1ccc(C)c(OCCC(=O)OCC(=O)Nc2ccc(C)c(S(=O)(=O)N3CCCCC3)c2)c1	0	-11	/	27*	4	-8	9	3
Cc1ccc(CSc2nnc(-c3cc(-c4ccc(F)cc4)n[nH]3)n2N)cc1	/	2	/	-7	/	/	/	/
O=C(c1cn(-c2ccccc2)nc1-c1cccs1)N(CCO)Cc1ccccc1	0	3	-14	9	-3	-8	/	/
O=C(CSc1nnnn1-c1ccccc1)Nc1ncc(Cc2cccc(Cl)c2Cl)s1	0	-3	-7	2	2	-4	/	/
COc1ccccc1CCC(=O)N(C)CC(=O)Nc1ccc(Cl)c(C(F)(F)F)c1	0	5	-5	22*	0	-1	2	1
